Results published in ChEMBL document CHEMBL5678806, “NMS-P937, an orally available, specific small-molecule polo-like kinase 1 inhibitor with antitumor activity in solid and hematologic malignancies” (Mol Cancer Ther, 2012).
Calls of active or inactive are those of the source. The rule behind the calls is not given here.

Legend:
[1] = target: Protein-tyrosine kinase 6 (Homo sapiens, UniProt Q13882); assay: Inhibition of BRK (unknown origin) in presence of [gamma-33P]ATP
[2] = target: Tyrosine-protein kinase Lyn (Homo sapiens, UniProt P07948); assay: Inhibition of N-terminal his6-tagged recombinant full-length human Lyn expressed in Sf21 cells assessed as residual activity at 1 uM relative to control
Sequence of Tyrosine-protein kinase Lyn (P07948 2-512 limits assumed): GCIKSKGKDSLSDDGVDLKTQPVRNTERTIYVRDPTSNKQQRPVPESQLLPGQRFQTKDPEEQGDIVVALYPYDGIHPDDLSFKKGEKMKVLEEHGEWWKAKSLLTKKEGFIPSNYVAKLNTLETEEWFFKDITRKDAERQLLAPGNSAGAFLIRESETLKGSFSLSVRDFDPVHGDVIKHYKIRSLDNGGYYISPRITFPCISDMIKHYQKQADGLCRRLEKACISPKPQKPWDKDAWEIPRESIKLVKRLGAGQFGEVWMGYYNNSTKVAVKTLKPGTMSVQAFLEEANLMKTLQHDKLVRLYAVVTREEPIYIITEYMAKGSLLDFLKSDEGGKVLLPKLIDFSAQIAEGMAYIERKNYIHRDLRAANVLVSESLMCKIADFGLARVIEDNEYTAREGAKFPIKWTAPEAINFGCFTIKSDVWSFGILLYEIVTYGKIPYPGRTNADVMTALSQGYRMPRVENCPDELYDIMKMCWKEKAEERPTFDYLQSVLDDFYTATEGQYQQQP

U2OS [3] = assay: Effect on cell morphology in human U2OS cells expressing GFP/alpha-tubulin fusion protein assessed as aberrant number of spindle poles at 1 uM incubated for 24 hrs by laser scanning confocal microscopy analysis; type: functional, cell-based
786-0 = assay: Antiproliferative activity against human 786-0 cells assessed as inhibition of cell growth incubated for 72 hrs by cell-titer glo assay; type: functional, cell-based; details: 786-0, 72 h
Outline: (§1)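 Cells seeded 10,000–30,000/cm² (adherent) or 100,000/mL (suspension) in medium with 10% fetal calf serum; after 24 h treated in duplicate with serial dilutions for 72 h. Viable cells read by CellTiter-Glo luminescence; IC50 from sigmoidal fit; at least two independent experiments.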

[4] = target: Serine/threonine-protein kinase pim-1 (Homo sapiens, UniProt P11309); assay: Inhibition of PIM1 (unknown origin) in presence of [gamma-33P]ATP
Sequence of Serine/threonine-protein kinase pim-1 (P11309 whole entry): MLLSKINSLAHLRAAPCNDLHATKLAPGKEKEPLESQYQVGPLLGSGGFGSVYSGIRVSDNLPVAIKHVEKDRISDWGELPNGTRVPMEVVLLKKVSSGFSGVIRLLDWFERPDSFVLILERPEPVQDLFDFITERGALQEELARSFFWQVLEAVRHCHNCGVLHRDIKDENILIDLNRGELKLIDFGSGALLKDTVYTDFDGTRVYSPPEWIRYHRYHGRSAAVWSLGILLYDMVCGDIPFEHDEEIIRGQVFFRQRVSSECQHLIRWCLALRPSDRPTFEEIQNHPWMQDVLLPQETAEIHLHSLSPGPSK

MDA-MB-231 = assay: Antiproliferative activity against human MDA-MB-231 cells assessed as inhibition of cell growth incubated for 72 hrs by cell-titer glo assay; type: functional, cell-based; details: MDA-MB-231, 72 h
Outline: (§2)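 Cells seeded at 10,000–30,000/cm² (adherent) or 100,000/mL (nonadherent) in medium with 10% fetal calf serum; after 24 h, treated in duplicate with serial dilutions for 72 h. Viable cell number read by CellTiter-Glo luminescence; IC50 from sigmoidal fit; at least two independent experiments.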

[5] = target: Eukaryotic translation initiation factor 2-alpha kinase 3 (Homo sapiens, UniProt Q9NZJ5); assay: Inhibition of PERK (unknown origin) in presence of [gamma-33P]ATP
Sequence of Eukaryotic translation initiation factor 2-alpha kinase 3 (Q9NZJ5 whole entry, the tested form may be a part): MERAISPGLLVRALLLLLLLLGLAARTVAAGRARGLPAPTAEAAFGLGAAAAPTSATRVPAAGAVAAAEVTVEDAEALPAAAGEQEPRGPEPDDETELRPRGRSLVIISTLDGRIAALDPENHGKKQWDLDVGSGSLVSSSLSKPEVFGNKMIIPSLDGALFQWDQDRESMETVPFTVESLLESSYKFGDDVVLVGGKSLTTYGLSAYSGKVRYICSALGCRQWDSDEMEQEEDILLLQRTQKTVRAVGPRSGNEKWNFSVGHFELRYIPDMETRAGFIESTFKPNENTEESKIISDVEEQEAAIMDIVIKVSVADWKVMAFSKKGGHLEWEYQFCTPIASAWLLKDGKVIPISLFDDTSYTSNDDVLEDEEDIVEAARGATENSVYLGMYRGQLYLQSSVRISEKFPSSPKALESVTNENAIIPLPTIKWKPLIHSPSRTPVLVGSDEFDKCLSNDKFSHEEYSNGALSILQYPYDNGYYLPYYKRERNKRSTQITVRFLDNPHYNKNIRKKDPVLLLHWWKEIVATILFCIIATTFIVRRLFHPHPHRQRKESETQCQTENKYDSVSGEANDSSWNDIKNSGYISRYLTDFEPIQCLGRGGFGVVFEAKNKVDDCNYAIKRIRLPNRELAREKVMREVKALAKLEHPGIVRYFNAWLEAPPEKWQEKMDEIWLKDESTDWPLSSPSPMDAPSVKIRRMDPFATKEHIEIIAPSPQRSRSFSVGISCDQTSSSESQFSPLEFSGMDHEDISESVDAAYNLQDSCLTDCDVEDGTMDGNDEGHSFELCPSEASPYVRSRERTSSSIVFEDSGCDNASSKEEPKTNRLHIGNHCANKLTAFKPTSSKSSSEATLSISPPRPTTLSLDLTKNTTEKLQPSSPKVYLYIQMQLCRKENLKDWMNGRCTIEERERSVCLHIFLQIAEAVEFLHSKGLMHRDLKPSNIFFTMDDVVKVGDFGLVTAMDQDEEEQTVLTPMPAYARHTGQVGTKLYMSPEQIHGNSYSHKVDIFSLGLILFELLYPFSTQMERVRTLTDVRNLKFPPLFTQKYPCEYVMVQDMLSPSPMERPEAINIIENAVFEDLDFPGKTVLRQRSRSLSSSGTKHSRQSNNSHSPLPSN

U2OS [6] = assay: Effect on cell morphology in human U2OS cells expressing GFP/alpha-tubulin fusion protein assessed as misaligned chromosomes […] at 1 uM incubated for 24 hrs by laser scanning confocal microscopy analysis; type: functional, cell-based
[7] = target: Hepatocyte growth factor receptor (Homo sapiens, UniProt P08581); assay: Inhibition of MET (unknown origin) in presence of [gamma-33P]ATP
[8] = target: cAMP-dependent protein kinase (PKA) (Homo sapiens) (UniProt P22694+P17612+P22612); assay: Inhibition of recombinant human full-length PKA expressed in E.coli BL21 (DE3) pLysS cells assessed as residual activity at 1 uM relative to control
[9] = target: Mitogen-activated protein kinase 11 (Homo sapiens) (UniProt Q15759); assay: Inhibition of N-terminal GST fusion protein corresponding to full-length human SAPK2b expressed in E. coli assessed as residual activity at 0.1 uM relative to control
[10] = target: Ribosomal protein S6 kinase alpha-3 (Homo sapiens) (UniProt P51812); assay: Inhibition of N-terminal His6 tagged recombinant human full-length Rsk2 expressed in baculovirus infected Sf21 cells assessed as residual activity at 1 uM relative to control
[11] = Cmax in Beagle dog at 5 mg/kg, po by LC-MS analysis; type: ADME, organism-based, Canis lupus familiaris; details: in vivo
[12] = target: Serine/threonine-protein kinase D1 (Homo sapiens) (UniProt Q15139); assay: Inhibition of N-terminal His6-tagged recombinant full-length human PKCmu expressed in Sf21 cells assessed as residual activity at 1 uM relative to control
Sequence of Serine/threonine-protein kinase D1 (Homo sapiens) (Q15139 whole entry): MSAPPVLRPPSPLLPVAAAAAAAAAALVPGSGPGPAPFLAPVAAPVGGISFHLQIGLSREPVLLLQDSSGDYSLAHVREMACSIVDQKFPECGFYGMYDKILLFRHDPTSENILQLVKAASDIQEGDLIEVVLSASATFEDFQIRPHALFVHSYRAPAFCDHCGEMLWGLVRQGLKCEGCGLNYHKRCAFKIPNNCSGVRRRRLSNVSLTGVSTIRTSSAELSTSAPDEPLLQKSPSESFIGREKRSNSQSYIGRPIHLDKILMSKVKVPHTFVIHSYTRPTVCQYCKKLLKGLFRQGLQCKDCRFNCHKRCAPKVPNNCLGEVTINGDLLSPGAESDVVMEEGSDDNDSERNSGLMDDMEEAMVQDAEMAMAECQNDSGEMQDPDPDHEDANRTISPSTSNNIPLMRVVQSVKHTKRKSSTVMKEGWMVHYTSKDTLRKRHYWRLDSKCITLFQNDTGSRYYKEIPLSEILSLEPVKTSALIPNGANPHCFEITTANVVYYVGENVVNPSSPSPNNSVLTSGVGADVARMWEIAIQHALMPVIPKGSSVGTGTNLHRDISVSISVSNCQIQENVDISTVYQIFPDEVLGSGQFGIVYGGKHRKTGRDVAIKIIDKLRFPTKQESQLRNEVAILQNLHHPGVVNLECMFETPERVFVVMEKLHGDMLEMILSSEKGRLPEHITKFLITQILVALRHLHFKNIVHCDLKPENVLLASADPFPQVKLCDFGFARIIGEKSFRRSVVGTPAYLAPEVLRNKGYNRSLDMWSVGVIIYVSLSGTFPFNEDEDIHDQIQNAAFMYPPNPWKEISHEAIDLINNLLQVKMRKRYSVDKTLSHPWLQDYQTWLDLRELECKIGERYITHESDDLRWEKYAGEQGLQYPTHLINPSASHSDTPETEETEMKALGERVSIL

MOLM-13 = assay: Antiproliferative activity against human MOLM-13 cells assessed as inhibition of cell growth incubated for 72 hrs by cell-titer glo assay; type: functional, cell-based; details: MOLM-13, 72 h
Outline: (§3)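 Cells from ATCC or ECACC, kept in supplier-recommended medium with 1% penicillin-streptomycin at 37°C, 5% CO₂. Seeded at 10,000–30,000/cm² (adherent) or 100,000/mL (nonadherent) in medium with 10% fetal calf serum. Dosed after 24 h in duplicate with serial dilutions. Viable cells read by CellTiter-Glo 72 h later. IC50 from sigmoidal fit. At least two independent experiments.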

[13] = Antiproliferative activity against human GM13705 cells assessed as inhibition of cell growth incubated for 72 hrs by cell-titer glo assay; type: functional, cell-based; details: GM13705, 72 h; outline: as §2
SW48 = assay: Antiproliferative activity against human SW48 cells assessed as inhibition of cell growth incubated for 72 hrs by cell-titer glo assay; type: functional, cell-based; details: SW48, 72 h
[14] = target: Serine/threonine-protein kinase MARK2 (Homo sapiens) (UniProt Q7KZI7); assay: Inhibition of N-terminal His6-tagged recombinant full-length human PAR-1Balpha expressed in baculovirus infected Sf21 cells assessed as residual activity at 1 uM relative to control
Sequence of Serine/threonine-protein kinase MARK2 (Homo sapiens) (Q7KZI7 whole entry): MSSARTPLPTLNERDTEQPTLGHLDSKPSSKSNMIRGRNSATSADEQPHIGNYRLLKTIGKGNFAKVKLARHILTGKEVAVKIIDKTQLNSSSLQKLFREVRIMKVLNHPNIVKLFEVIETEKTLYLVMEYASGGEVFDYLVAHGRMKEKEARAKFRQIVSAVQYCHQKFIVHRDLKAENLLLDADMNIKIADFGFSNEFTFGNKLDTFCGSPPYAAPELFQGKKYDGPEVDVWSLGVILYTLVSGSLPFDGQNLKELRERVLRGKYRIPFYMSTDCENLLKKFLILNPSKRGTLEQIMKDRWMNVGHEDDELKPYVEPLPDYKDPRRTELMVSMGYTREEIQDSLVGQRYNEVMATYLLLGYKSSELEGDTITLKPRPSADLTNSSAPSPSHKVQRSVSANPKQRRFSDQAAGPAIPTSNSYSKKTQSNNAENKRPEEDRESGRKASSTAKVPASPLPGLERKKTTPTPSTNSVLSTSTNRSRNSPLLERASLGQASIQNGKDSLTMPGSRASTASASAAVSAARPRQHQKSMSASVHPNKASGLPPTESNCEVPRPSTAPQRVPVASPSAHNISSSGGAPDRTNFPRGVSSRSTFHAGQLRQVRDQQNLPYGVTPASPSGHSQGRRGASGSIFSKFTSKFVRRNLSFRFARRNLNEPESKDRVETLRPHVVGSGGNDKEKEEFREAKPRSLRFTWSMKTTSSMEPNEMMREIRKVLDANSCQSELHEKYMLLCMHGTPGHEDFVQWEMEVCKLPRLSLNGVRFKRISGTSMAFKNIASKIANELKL

[15] = target: Testis-specific serine/threonine-protein kinase 1 (Homo sapiens) (UniProt Q9BXA7); assay: Inhibition of 6His-tagged recombinant human full length TSSK1 expressed in baculovirus infected Sf21 cells assessed as residual activity at 1 uM relative to control
Sequence of Testis-specific serine/threonine-protein kinase 1 (Homo sapiens) (Q9BXA7 whole entry): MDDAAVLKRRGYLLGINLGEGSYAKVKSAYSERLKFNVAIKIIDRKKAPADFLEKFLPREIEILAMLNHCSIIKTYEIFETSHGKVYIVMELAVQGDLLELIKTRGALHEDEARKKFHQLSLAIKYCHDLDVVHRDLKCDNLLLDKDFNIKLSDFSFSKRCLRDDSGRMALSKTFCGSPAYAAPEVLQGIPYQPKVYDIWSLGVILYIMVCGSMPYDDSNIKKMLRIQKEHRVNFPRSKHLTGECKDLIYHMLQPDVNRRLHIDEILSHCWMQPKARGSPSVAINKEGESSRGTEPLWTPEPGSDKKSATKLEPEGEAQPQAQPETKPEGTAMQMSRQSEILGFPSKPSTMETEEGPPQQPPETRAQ

[16] = target: Serine/threonine-protein kinase Chk1 (Homo sapiens, UniProt O14757); assay: Inhibition of CHK1 (unknown origin) in presence of [gamma-33P]ATP
Sequence of Serine/threonine-protein kinase Chk1 (O14757 whole entry): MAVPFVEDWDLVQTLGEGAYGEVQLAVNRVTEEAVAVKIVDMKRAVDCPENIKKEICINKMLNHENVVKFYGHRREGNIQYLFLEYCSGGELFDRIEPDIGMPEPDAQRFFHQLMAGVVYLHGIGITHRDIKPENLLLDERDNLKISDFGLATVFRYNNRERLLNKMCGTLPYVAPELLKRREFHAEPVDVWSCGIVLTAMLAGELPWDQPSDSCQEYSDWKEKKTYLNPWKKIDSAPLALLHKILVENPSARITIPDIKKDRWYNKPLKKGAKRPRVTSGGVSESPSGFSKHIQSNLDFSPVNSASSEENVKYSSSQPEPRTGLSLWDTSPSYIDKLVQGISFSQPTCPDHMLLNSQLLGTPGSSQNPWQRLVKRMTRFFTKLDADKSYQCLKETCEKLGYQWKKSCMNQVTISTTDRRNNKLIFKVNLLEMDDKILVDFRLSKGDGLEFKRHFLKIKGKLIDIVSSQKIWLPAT

SF-539 = assay: Antiproliferative activity against human SF-539 cells assessed as inhibition of cell growth incubated for 72 hrs by cell-titer glo assay; type: functional, cell-based; details: SF-539, 72 h; outline: as §3
[17] = target: RAF proto-oncogene serine/threonine-protein kinase (Homo sapiens) (UniProt P04049); assay: Inhibition of N-terminal GST-tagged recombinant human c-RAF (306 to 648 residues) expressed in Sf9 cells assessed as residual activity at 0.1 uM relative to control
KU812 cell line = assay: Antiproliferative activity against human KU812 cell line assessed as inhibition of cell growth incubated for 72 hrs by cell-titer glo assay; type: functional, cell-based; details: KU812, 72 h; outline: as §2
[18] = target: Tyrosine-protein kinase SYK (Homo sapiens, UniProt P43405); assay: Inhibition of N-terminal His6-tagged recombinant full-length human Syk expressed in baculovirus infected Sf21 cells assessed as residual activity at 1 uM relative to control
[19] = Antiproliferative activity against human HCC15 cells assessed as inhibition of cell growth incubated for 72 hrs by cell-titer glo assay; type: functional, cell-based; details: HCC15, 72 h; outline: as §2
EKVX = assay: Antiproliferative activity against human EKVX cells assessed as inhibition of cell growth incubated for 72 hrs by cell-titer glo assay; type: functional, cell-based; outline: as §1
SK-OV-3 = assay: Antiproliferative activity against human SK-OV-3 cells assessed as inhibition of cell growth incubated for 72 hrs by cell-titer glo assay; type: functional, cell-based; details: SK-OV-3, 72 h
[20] = AUC in Sprague-Dawley rat at 10 mg/kg, iv by LC-MS analysis; type: ADME, organism-based; details: in vivo
[21] = Oral bioavailability in Beagle dog at 5 mg/kg by LC-MS analysis; type: ADME, organism-based, Canis lupus familiaris; details: in vivo
[22] = Volume of distribution at steady state in male cynomolgus monkey at 5 mg/kg, iv by LC-MS analysis; type: ADME, organism-based, Macaca fascicularis; details: in vivo, read-out: Vdss
NCI-H1993 = assay: Antiproliferative activity against human NCI-H1993 cells assessed as inhibition of cell growth incubated for 72 hrs by cell-titer glo assay; type: functional, cell-based; details: NCI-H1993, 72 h; outline: as §3

Sequence of Protein-tyrosine kinase 6 (Q13882 whole entry): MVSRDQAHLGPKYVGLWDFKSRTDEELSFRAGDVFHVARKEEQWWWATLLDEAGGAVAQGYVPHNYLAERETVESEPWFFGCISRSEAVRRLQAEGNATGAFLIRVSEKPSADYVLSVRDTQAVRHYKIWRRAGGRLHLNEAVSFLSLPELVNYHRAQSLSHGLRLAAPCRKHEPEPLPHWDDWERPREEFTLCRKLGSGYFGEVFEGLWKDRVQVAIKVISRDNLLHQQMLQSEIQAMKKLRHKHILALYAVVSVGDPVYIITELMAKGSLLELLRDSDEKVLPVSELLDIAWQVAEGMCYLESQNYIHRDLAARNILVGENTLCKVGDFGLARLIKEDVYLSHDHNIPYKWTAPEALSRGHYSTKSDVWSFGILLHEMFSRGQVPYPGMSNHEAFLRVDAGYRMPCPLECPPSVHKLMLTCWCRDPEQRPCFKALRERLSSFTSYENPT

Q: With `CN1CCN(c2ccc(OC(F)(F)F)c(Nc3ncc4c(n3)-c3c(c(C(N)=O)nn3CCO)CC4)c2)CC1` [ONVANSERTIB] as the molecule, how does the IC50 [1] read?
A: > 10 µM

Q: And the Activity [2]?
A: 198%

Q: What about the Activity (U2OS [3]) of the same molecule?
A: Active

Q: And the IC50 (786-0)?
A: 0.129 µM

Q: What about the IC50 [4] of the same molecule?
A: > 10 µM

Q: What about the IC50 (MDA-MB-231) of the same molecule?
A: 0.172 µM

Q: What about the IC50 [5] of the same molecule?
A: > 10 µM

Q: And the Activity (U2OS [6])?
A: Active

Q: What about the IC50 [7] of the same molecule?
A: > 10 µM

Q: What about the Activity [8] of the same molecule?
A: 85%

Q: What about the Activity [9] of the same molecule?
A: 152%

Q: And the Activity [10]?
A: 89%

Q: And the Cmax [11]?
A: 1200 nM

Q: And the Activity [12]?
A: 85%

Q: And the IC50 (MOLM-13)?
A: 0.022 µM

Q: And the IC50 [13]?
A: 0.162 µM

Q: What about the IC50 (SW48) of the same molecule?
A: 0.032 µM

Q: And the Activity [14]?
A: 87%

Q: What about the Activity [15] of the same molecule?
A: 20%

Q: What about the IC50 [16] of the same molecule?
A: > 10 µM

Q: And the IC50 (SF-539)?
A: 0.047 µM

Q: And the Activity [17]?
A: 93%

Q: And the IC50 (KU812 cell line)?
A: 0.02 µM

Q: What about the Activity [18] of the same molecule?
A: 89%

Q: What about the IC50 [19] of the same molecule?
A: 0.015 µM

Q: What about the IC50 (EKVX) of the same molecule?
A: 0.196 µM

Q: And the IC50 (SK-OV-3)?
A: 0.191 µM

Q: And the AUC [20]?
A: 13.8 µM·h

Q: What about the F [21] of the same molecule?
A: 63%

Q: What about the Vd [22] of the same molecule?
A: 2.9 L/kg

Q: And the IC50 (NCI-H1993)?
A: 0.287 µM
